Measurements from ChEMBL document CHEMBL1125673, “Synthesis and antiretrovirus properties of 5'-isocyano-5'-deoxythymidine, 5'-isocyano-2',5'-dideoxyuridine, 3'-azido-5'-isocyano-3',5'-dideoxythymidine, and 3'-azido-5'-isocyano-2',3',5'-trideoxyuridine” (J Med Chem, 1991).
Values after ≈ are worked out from the molar mass of the structure shown.

Key:
[1] = system: Human immunodeficiency virus 1; test: Concentration of compound required to inhibit HIV-1 replication in MT-4 cells by 50%; type: functional, organism-based; conditions: Human immunodeficiency virus 1, MT4
How it was run: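 HIV-1 strain HTLV-III_B infection of human MT-4 lymphocytes; EC50 is the compound concentration that inhibits virus-induced cytopathogenicity by 50%.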

MT4 = test: Concentration of compound required to reduce MT-4 cells viability by 50%.; type: functional; conditions: Homo sapiens
How it was run: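 Uninfected human MT-4 lymphocyte cultures exposed to compound; CC50 is the concentration that lowers cell viability by 50%.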

C3H/3T3 = test: Concentration of compound required to inhibit […] MSV-induced transformation of C3H/3T3 cells by 50%.; type: functional, cell-based; conditions: Mus musculus
How it was run: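 Moloney murine sarcoma virus (MSV) infection of murine embryo fibroblast C3H/3T3 cells; EC50 is the compound concentration that inhibits MSV-induced cell transformation by 50%.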

[2] = Minimal inhibitory concentration was measured as compound concentration that causes a microscopically visible alteration of C3H cell morphology.; type: functional; conditions: Mus musculus
How it was run: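 C3H murine embryo fibroblasts exposed to compound and examined by microscope; the minimal inhibitory concentration is the lowest level giving a visible change in cell morphology.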

[C-]#[N+]C[C@H]1OC(n2ccc(=O)[nH]c2=O)C[C@H]1N=[N+]=[N-] (stereo partly specified)
EC50 [1]: > 40 µM | CC50 (MT4): 104 µM

[C-]#[N+]C[C@H]1OC(n2cc(C)c(=O)[nH]c2=O)C[C@H]1N=[N+]=[N-] (stereo partly specified)
EC50 [1]: > 40 µM | CC50 (MT4): 122 µM

[C-]#[N+]C[C@H]1OC(n2ccc(=O)[nH]c2=O)C[C@H]1O (stereo partly specified)
EC50 (C3H/3T3): > 3.2 µM | EC50 [1]: > 200 µM | CC50 (MT4): 125 µM | MIC [2]: 3.2 µM (≈ 0.759 µg/mL)

Cc1cn([C@H]2C[C@H](N=[N+]=[N-])[C@@H](CO)O2)c(=O)[nH]c1=O [ZIDOVUDINE]
EC50 (C3H/3T3): 0.02 µM | EC50 [1]: 0.004 µM | CC50 (MT4): 20 µM | MIC [2]: > 400 µM

[C-]#[N+]C[C@H]1OC(n2cc(C)c(=O)[nH]c2=O)C[C@H]1O (stereo partly specified)
EC50 (C3H/3T3): > 3.2 µM | EC50 [1]: > 200 µM | CC50 (MT4): 144 µM | MIC [2]: 3.2 µM (≈ 0.804 µg/mL)
